ChEMBL document CHEMBL1821615 (J Med Chem, 2011)
Active and inactive are the calls of the source. No cut-off for these calls is given here.

Assays:
BXPC-3 [1] = test: Drug uptake in human BxPC3 cells assessed as decreased uptake at increasing cell density at 25 nM after 30 min by flow cytometric analysis; type: ADME, cell-based; conditions: bxpc-3, 0.5 h
In short: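 BxPC3 cells seeded at increasing densities to give subconfluent (dividing) through confluent (quiescent) cultures. Next day, cells treated with compound at 25 nM for 30 min at 37 °C, and fluorescence intensity measured by flow cytometry.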

BXPC-3 [2] = test: Cellular uptake in human BxPC3 cells assessed as decrease drug uptake at 25 nM measured after 60 mins by flow cytometric analysis in presence of clathrin inhibitor phenylarsine oxide; type: ADME, cell-based; conditions: bxpc-3, 1 h
In short: (§1)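 BxPC3 cells pretreated 60 min at 37 °C with phenylarsine oxide (10 µM; clathrin route) or Filipin III (5 µg/mL; caveolin route), or DMSO vehicle, then washed and resuspended in medium. Compound added at 25 nM; mean FL1 fluorescence read by flow cytometry in kinetic mode over 60 min, expressed as percent of maximum signal.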

BXPC-3 [3] = test: Drug uptake in human BxPC3 cells assessed as decrease drug uptake at 25 nM measured after 60 mins by flow cytometric analysis in presence of caveolin inhibitor Filipin 3; type: ADME, cell-based; conditions: bxpc-3, 1 h; in short: as §1
[4] = Displacement of [3H]-DTG from sigma 2 receptor from rat liver in presence of pantazocine
[5] = Selectivity ratio of IC50 for guinea pig brain sigma 1 receptor to IC50 for rat liver sigma 2 receptor
In short: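 Sigma-1 binding used (+)-[3H]-pentazocine (34 Ci/mmol); sigma-2 binding used [3H]-DTG (30 Ci/mmol), per the Matsumoto et al. method. IC50 taken from six to nine test concentrations in two or three experiments, each in duplicate.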

[6] = biological target: Sigma non-opioid intracellular receptor 1 (Cavia porcellus, UniProt Q60492); test: Displacement of [3H]-pentazocine from sigma 1 receptor from guinea pig brain membrane
BXPC-3 [7] = test: Cytotoxicity against human BxPC3 cells during nonproliferating stage assessed as decreased cell death at 100 uM after 18 hrs by crystal violet staining; type: functional, cell-based
In short: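 BxPC3 cells seeded at increasing densities (1 × 10^5 to 9 × 10^5) 24 h before treatment with 100 µM sigma-2 agonist. After 18 h, washed, fixed in 4% paraformaldehyde 30 min at 37 °C, crystal violet stained 15 min at 37 °C, and imaged by densitometry. Viability given as percent density relative to DMSO-treated cells.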

Sigma non-opioid intracellular receptor 1, sequence (Q60492 whole entry): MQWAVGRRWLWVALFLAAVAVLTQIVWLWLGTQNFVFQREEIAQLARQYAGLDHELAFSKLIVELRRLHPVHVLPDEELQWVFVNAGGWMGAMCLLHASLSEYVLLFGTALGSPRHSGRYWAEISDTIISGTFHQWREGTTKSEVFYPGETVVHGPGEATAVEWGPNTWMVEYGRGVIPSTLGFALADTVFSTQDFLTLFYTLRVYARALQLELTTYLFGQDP

Structure (SMILES)	Ki [4]	Ki [6]	Drug uptake (BXPC-3 [1])	Drug uptake (BXPC-3 [2])	Drug uptake (BXPC-3 [3])	Ratio Ki [5]	Activity (BXPC-3 [7])
O=[N+]([O-])c1ccc(NCCCCCCOc2cccc3c2CCCC3CCCN2CCN(C3CCCCC3)CC2)c2nonc12 (stereo not given)	10.8 nM	78.7 nM	Not Active	69%	50%	8	–
COc1cccc2c1CCCC2CCCN1CCN(C2CCN(CCCCCCNc3ccc([N+](=O)[O-])c4nonc34)CC2)CC1 (stereo not given)	1720 nM	2570 nM	–	–	–	–	–
COc1cccc2c1CCCC2CCCN1CCN(C2CCCCC2)CC1 (stereo not given)	0.68 nM	–	–	–	–	–	inactive
Fc1cccc(F)c1[C@H]1CC[C@@H](N2CCN(C3CCCCC3)CC2)CC1	–	–	–	–	–	–	inactive

More lines, main results first:

Ki [4]	Ki [6]	Structure (SMILES)	Drug uptake (BXPC-3 [1])	Drug uptake (BXPC-3 [2])	Drug uptake (BXPC-3 [3])	Ratio Ki [5]	Activity (BXPC-3 [7])
39.3 nM	96.2 nM	O=[N+]([O-])c1ccc(NCCOCCOc2cccc3c2CCCC3CCCN2CCN(C3CCCCC3)CC2)c2nonc12 (stereo not given)	–	–	–	2.5	–
5020 nM	> 5000 nM	COc1cccc2c1CCCC2CCCN1CCN(C2CCN(CCCCCCNS(=O)(=O)c3cccc4c(N(C)C)cccc34)CC2)CC1 (stereo not given)	–	–	–	–	–
25.7 nM	19.8 nM	CN(C)c1cccc2c(S(=O)(=O)NCCOCCOc3cccc4c3CCCC4CCCN3CCN(C4CCCCC4)CC3)cccc12 (stereo not given)	–	–	–	–	–
20.8 nM	9.08 nM	CN(C)c1cccc2c(S(=O)(=O)NCCCCCCOc3cccc4c3CCCC4CCCN3CCN(C4CCCCC4)CC3)cccc12 (stereo not given)	–	–	–	–	–
